Assay results: ChEMBL document CHEMBL5523707, “Novel Inhibitory Site Revealed by XAP044 Mode of Action on the Metabotropic Glutamate 7 Receptor Venus Flytrap Domain” (J Med Chem, 2024)
Values belong to the molecule of their own block, whether it stands above or below them. Activity calls are given as the source filed them. No cut-off for these calls is given here.

Assays:
[1] = species: Rattus norvegicus; experiment: Ratio of pEC50 for antagonist activity against LSP4-202-induced wild type rat mGlu7 assessed as decrease in LSP4-202 potency to pEC50 for LSP4-202-induced wild type rat mGlu7; details: filed as antagonist
[2] = target: T1, Metabotropic glutamate receptor 7 (Rattus norvegicus, UniProt P35400); experiment: Inhibition of [3H] -LY341495 binding to rat mGlu7 expressed in CHO cell membrane incubated for 30 mins in presence of LY341495 by liquid scintillation analysis; format: cell membranes
[3] = target: Metabotropic glutamate receptor 7 (Rattus norvegicus) (UniProt P35400); experiment: Antagonist activity against LSP4-202-induced rat mGlu7 activation transfected in HEK293 cells co-transfected with chimeric Gqi9 assessed as decrease in LSP4-202 potency by measuring LSP4-202 maximum efficacy at 30 to 100 uM incubated for 24 hrs by IP-one HTRF assay relative to control; format: functional, cell-based; details: filed as antagonist, dose 30-100 µM
Procedure, shortened: (§1)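 IP-One HTRF IP1 read-out in HEK293 transiently expressing rat mGlu7 plus chimeric Gqα9, 24 h after electroporation. LSP4-2022 concentration-response was tested with derivatives at 30 or 100 µM. Gives pEC50, pEC50/pEC50 control ratio, and max as % of LSP4-2022 maximal effect over basal. Triplicates, n independent experiments; paired t-test.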

[4] = species: Rattus norvegicus; experiment: Ratio of pEC50 for antagonist activity against LSP4-202 induced rat mGlu7 S229A mutant assessed as decrease in LSP4-202 potency by measuring LSP4-202 pEC50 at 100 uM to pEC50 for LSP4-202-induced rat mGlu7 S229A mutant
[5] = species: Rattus norvegicus; experiment: Ratio of pEC50 for antagonist activity against LSP4-202 induced wild type rat mGlu7 assessed as decrease in LSP4-202 potency by measuring LSP4-202 pEC50 at 30 uM to pEC50 for LSP4-202-induced wild type rat mGlu7
[6] = Antagonist activity against LSP4-202-induced rat mGlu7 S229A mutant assessed as decrease in LSP4-202 potency by measuring LSP4-202 pEC50
[7] = species: Rattus norvegicus; experiment: Ratio of pEC50 for antagonist activity against LSP4-202-induced rat mGlu7 S229A mutant assessed as decrease in LSP4-202 potency to pEC50 for LSP4-202-induced rat mGlu7 S229A mutant; details: filed as antagonist
[8] = Antagonist activity at LSP4-202-induced rat mGlu7 K233S mutant assessed as decrease in LSP4-202 potency by measuring LSP4-202 pEC50
[9] = species: Rattus norvegicus; experiment: Ratio of pEC50 for antagonist activity against LSP4-202 induced wild type rat mGlu7 assessed as decrease in LSP4-202 potency by measuring LSP4-202 pEC50 at 1 uM to pEC50 for LSP4-202-induced wild type rat mGlu7
[10] = species: Rattus norvegicus; experiment: Ratio of pEC50 for antagonist activity at LSP4-202-induced rat mGlu7 K233D mutant assessed as decrease in LSP4-202 potency to pEC50 for LSP4-202-induced rat mGlu7 K233D mutant; details: filed as antagonist
[11] = species: Rattus norvegicus; experiment: Ratio of pEC50 for antagonist activity against LSP4-202 induced rat mGlu7 S229A mutant assessed as decrease in LSP4-202 potency by measuring LSP4-202 pEC50 at 30 uM to pEC50 for LSP4-202-induced rat mGlu7 S229A mutant
[12] = Antagonist activity against LSP4-202-induced rat mGlu7 K233D mutant assessed as decrease in LSP4-202 potency by measuring LSP4-202 pEC50
[13] = species: Rattus norvegicus; experiment: Ratio of pEC50 for antagonist activity against LSP4-202-induced rat mGlu7 K233A mutant assessed as decrease in LSP4-202 potency to pEC50 for LSP4-202-induced rat mGlu7 K233A mutant; details: filed as antagonist
[14] = Antagonist activity against LSP4-202-induced rat mGlu7 […] mutant assessed as decrease in LSP4-202 potency by measuring LSP4-202 pEC50 at 100 uM
[15] = Antagonist activity against LSP4-202-induced rat mGlu7 K233A mutant assessed as decrease in LSP4-202 potency by measuring LSP4-202 pEC50
[16] = species: Rattus norvegicus; experiment: Ratio of pEC50 for antagonist activity against LSP4-202 induced wild type rat mGlu7 assessed as decrease in LSP4-202 potency by measuring LSP4-202 pEC50 at 10 uM to pEC50 for LSP4-202-induced wild type rat mGlu7
[17] = target: T1, Metabotropic glutamate receptor 7; experiment: Antagonist activity against rat mGlu7 activation transfected in HEK293 cells co-transfected with chimeric Gqi9 incubated for 24 hrs in presence of LSP4-2022 by IP-one HTRF assay; format: functional, cell-based; details: read-out: IC50
Procedure, shortened: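 Inhibition curves were run with increasing inhibitor concentrations against IP1 production by 30 µM LSP4-2022. Rat mGlu7 was co-expressed with Gqα9 in HEK293 and assayed 24 h post-transfection with IP-One HTRF. IC50/pIC50 are means ± sem of independent experiments in triplicates. pIC50 compared to reference by unpaired t-test.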

[18] = Antagonist activity against LSP4-202-induced rat mGlu7 S237A mutant assessed as decrease in LSP4-202 potency by measuring LSP4-202 pEC50
[19] = species: Rattus norvegicus; experiment: Ratio of pEC50 for antagonist activity against LSP4-202 induced wild type rat mGlu7 assessed as decrease in LSP4-202 potency by measuring LSP4-202 pEC50 at 3 uM to pEC50 for LSP4-202-induced wild type rat mGlu7
[20] = target: Metabotropic glutamate receptor 7 (Rattus norvegicus) (UniProt P35400); experiment: Non-competitive antagonist activity against rat mGlu7 receptor assessed as decrease in L-AP4 effect at 1 to 100 uM; details: filed as antagonist, dose 1-100 µM
[21] = species: Rattus norvegicus; experiment: Ratio of pEC50 for antagonist activity against LSP4-202-induced rat mGlu7 S237A mutant assessed as decrease in LSP4-202 potency to pEC50 for LSP4-202-induced rat mGlu7 S237A mutant; details: filed as antagonist
[22] = species: Rattus norvegicus; experiment: Ratio of pEC50 for antagonist activity against LSP4-202-induced rat mGlu7 K233S mutant assessed as decrease in LSP4-202 potency to pEC50 for LSP4-202-induced rat mGlu7 K233S mutant; details: filed as antagonist
[23] = Antagonist activity against LSP4-202-induced rat mGlu7 […] mutant assessed as decrease in LSP4-202 potency by measuring LSP4-202 pEC50 at 10 uM
[24] = species: Rattus norvegicus; experiment: Ratio of pEC50 for antagonist activity against LSP4-202-induced rat mGlu7 activation transfected in HEK293 cells co-transfected with chimeric Gqi9 assessed as decrease in LSP4-202 potency to pEC50 for LSP4-202-induced rat mGlu7 activation transfected in HEK293 cells co-transfected with chimeric Gqi9; format: cell-based; procedure, shortened: as §1
[25] = Antagonist activity against LSP4-202-induced rat mGlu7 […] mutant assessed as decrease in LSP4-202 potency by measuring LSP4-202 pEC50 at 30 uM
[26] = species: Rattus norvegicus; experiment: Ratio of pEC50 for antagonist activity against LSP4-202 induced rat mGlu7 S229A mutant assessed as decrease in LSP4-202 potency by measuring LSP4-202 pEC50 at 10 uM to pEC50 for LSP4-202-induced rat mGlu7 S229A mutant
[27] = target: T1, Metabotropic glutamate receptor 7; experiment: Inhibition of [3H] -LY341495 binding to rat mGlu7 expressed in CHO cell membrane incubated for 30 mins by liquid scintillation analysis
[28] = Agonist activity at rat mGlu7 K233A mutant
[29] = target: Metabotropic glutamate receptor 7 (Rattus norvegicus, UniProt P35400, N74K); experiment: Agonist activity at rat mGlu7 N74K mutant
[30] = target: Metabotropic glutamate receptor 7 (Rattus norvegicus, UniProt P35400, K60A/S160A); experiment: Agonist activity at rat mGlu7 K60A/S160A mutant
[31] = Agonist activity at rat mGlu7 loop beta10-alpha7 region
[32] = Agonist activity at rat mGlu7 N74K/loop 4 region
[33] = Agonist activity at rat mGlu7 N288A mutant
[34] = target: Metabotropic glutamate receptor 4 (Rattus norvegicus, UniProt P31423, R258A); experiment: Agonist activity at rat mGlu4 R258A mutant
[35] = target: Metabotropic glutamate receptor 4 (Rattus norvegicus, UniProt P31423, S160D); experiment: Agonist activity against rat mGlu4 S160D mutant
[36] = target: Metabotropic glutamate receptor 7 (Rattus norvegicus, UniProt P35400, N74A); experiment: Agonist activity at rat mGlu7 N74A mutant
[37] = target: Metabotropic glutamate receptor 4 (Rattus norvegicus, UniProt P31423); experiment: Agonist activity against wild type rat mGlu4; format: functional
[38] = target: Metabotropic glutamate receptor 7 (Rattus norvegicus, UniProt P35400, S160A); experiment: Agonist activity at rat mGlu7 S160A mutant
[39] = target: T1, Metabotropic glutamate receptor 7; experiment: Antagonist activity against LSP4-202-induced rat mGlu7 activation transfected in HEK293 cells co-transfected with chimeric Gqi9 assessed as decrease in LSP4-202 potency by measuring LSP4-202 pEC50 incubated for 24 hrs by IP-one HTRF assay; format: functional, cell-based; procedure, shortened: as §1
[40] = Agonist activity at rat mGlu7 S237A mutant
[41] = Agonist activity at rat mGlu7 S229A mutant
[42] = Agonist activity at rat mGlu4 R258Q/D262/R263 mutant
[43] = Agonist activity at rat mGlu7 K233S mutant
[44] = target: Metabotropic glutamate receptor 4 (Rattus norvegicus, UniProt P31423, S160A); experiment: Agonist activity against rat mGlu4 S160A mutant
[45] = Agonist activity at rat mGlu7 Q258R/D262/R263 mutant
[46] = target: Metabotropic glutamate receptor 7 (Rattus norvegicus, UniProt P35400, Q258A); experiment: Agonist activity at rat mGlu7 Q258A mutant
[47] = Agonist activity at rat mGlu4 loop beta-10-alpha7 region
[48] = target: Metabotropic glutamate receptor 4 (Rattus norvegicus, UniProt P31423, R60A); experiment: Agonist activity against rat mGlu4 R60A mutant
[49] = Agonist activity at rat mGlu7 K233D mutant
[50] = target: T1, Metabotropic glutamate receptor 7; experiment: Agonist activity at wild type rat mGlu7; format: functional
Procedure, shortened: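 HEK293 cells were transiently transfected by electroporation with rat mGlu7 plasmid plus chimeric Gqα9 to couple to phospholipase C. They were grown in DMEM with 10% FBS on polyornithine-coated wells at 150 000 cells/well.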

[51] = target: Metabotropic glutamate receptor 4 (Rattus norvegicus, UniProt P31423, K74A); experiment: Agonist activity against rat mGlu4 K74A mutant
[52] = Agonist activity at rat mGlu7 D314A mutant
[53] = target: Metabotropic glutamate receptor 7 (Rattus norvegicus, UniProt P35400, K60A); experiment: Agonist activity at rat mGlu7 K60A mutant
Sequence of Metabotropic glutamate receptor 7 (Rattus norvegicus, UniProt P35400, K60A) (P35400 35-915 K60A limits assumed): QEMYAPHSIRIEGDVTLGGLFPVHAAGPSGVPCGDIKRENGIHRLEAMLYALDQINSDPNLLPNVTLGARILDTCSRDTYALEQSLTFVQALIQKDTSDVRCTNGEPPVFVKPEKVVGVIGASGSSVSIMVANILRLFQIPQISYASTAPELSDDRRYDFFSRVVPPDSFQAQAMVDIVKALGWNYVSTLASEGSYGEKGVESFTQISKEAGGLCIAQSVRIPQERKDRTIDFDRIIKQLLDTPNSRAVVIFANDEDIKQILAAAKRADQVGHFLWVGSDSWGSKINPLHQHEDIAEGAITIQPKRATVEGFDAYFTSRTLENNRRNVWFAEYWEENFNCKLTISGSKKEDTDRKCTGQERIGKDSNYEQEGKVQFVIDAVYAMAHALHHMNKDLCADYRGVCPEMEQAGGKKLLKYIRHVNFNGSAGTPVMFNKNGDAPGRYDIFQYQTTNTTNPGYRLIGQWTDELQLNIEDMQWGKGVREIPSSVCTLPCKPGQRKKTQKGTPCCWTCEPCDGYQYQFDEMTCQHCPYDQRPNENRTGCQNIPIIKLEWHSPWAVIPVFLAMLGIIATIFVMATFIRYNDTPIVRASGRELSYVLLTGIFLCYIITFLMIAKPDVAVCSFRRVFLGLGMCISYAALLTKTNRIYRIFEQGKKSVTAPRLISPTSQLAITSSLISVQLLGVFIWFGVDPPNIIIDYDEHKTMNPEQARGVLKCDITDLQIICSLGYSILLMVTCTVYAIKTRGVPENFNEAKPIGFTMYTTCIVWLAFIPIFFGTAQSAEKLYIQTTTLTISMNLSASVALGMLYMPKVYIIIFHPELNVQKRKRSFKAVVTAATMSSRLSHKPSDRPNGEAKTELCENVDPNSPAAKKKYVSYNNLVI

T1 sequence (P35400 whole entry): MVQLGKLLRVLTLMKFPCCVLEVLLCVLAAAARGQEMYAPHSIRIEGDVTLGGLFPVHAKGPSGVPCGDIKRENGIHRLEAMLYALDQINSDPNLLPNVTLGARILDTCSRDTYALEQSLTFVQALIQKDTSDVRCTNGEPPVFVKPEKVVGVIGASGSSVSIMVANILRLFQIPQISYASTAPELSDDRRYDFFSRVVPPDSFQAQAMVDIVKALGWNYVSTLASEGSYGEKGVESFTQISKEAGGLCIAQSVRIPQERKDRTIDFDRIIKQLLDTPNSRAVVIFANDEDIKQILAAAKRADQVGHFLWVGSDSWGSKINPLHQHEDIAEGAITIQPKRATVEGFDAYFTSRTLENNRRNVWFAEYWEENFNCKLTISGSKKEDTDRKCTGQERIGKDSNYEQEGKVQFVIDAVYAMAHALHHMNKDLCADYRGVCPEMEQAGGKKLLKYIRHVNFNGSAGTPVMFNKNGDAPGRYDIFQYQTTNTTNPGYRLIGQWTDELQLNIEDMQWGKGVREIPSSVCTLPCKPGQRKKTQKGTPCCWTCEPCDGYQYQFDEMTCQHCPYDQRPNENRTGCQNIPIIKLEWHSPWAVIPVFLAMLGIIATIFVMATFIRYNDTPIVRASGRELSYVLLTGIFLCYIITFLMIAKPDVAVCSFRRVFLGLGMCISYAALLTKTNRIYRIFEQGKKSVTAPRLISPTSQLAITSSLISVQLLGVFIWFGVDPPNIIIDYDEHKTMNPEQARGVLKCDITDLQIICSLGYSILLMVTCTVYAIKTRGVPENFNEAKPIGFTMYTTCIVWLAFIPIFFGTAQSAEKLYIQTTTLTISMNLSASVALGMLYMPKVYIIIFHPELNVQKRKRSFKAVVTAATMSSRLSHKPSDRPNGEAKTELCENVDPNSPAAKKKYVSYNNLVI
Sequence of Metabotropic glutamate receptor 7 (Rattus norvegicus) (P35400 whole entry): as above
Sequence of Metabotropic glutamate receptor 4 (Rattus norvegicus, UniProt P31423, S160A) (P31423 33-912 S160A limits assumed): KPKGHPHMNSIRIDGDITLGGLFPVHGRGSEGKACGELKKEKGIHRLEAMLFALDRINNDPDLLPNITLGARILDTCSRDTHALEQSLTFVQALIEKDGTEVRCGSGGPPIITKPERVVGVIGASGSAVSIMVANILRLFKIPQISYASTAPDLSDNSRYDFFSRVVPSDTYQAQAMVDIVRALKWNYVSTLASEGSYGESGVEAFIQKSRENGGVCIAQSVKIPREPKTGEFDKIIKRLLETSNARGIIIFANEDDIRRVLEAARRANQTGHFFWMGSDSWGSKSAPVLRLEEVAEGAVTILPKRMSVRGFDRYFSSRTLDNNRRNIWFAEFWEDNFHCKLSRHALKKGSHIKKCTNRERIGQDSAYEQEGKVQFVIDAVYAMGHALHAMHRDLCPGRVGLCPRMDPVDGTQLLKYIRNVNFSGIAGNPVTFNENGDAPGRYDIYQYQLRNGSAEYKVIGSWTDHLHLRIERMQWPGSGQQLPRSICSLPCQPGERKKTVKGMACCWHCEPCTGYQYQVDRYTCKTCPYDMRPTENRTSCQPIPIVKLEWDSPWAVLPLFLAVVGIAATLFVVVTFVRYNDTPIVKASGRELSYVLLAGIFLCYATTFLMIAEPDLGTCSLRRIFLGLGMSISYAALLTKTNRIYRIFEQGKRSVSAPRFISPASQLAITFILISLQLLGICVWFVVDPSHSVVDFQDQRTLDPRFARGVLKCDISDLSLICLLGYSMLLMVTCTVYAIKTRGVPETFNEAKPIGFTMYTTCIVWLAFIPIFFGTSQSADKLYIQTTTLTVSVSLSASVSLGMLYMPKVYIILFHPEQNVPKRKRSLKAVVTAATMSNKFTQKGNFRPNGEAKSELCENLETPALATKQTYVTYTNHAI
Sequence of Metabotropic glutamate receptor 7 (Rattus norvegicus, UniProt P35400, S160A) (P35400 35-915 S160A limits assumed): as the sequence (P35400 35-915 K60A limits assumed) above, with A26K, S126A counted along it

- Ratio [1]: 0.83
- IC50 [2]: 0.08 µM
- Emax [3]: 96.4%
- Ratio [4]: 1
- Ratio [5]: 0.83
- pEC50 [6]: 4.99
- Ratio [7]: 1.02
- pEC50 [8]: 4.25
- Ratio [9]: 0.96
- Ratio [10]: 0.93
- Ratio [11]: 0.9
- pEC50 [12]: 3.56
- Ratio [13]: 0.88
- EC50 [14]: 10.9 µM
- pEC50 [14]: 4.99
- pEC50 [15]: 3.58
- Ratio [16]: 0.91
- IC50 [17]: 4.33 µM
- pEC50 [18]: 3.7
- Ratio [19]: 0.94
- Activity [20]: Active
- Ratio [21]: 0.78
- Ratio [22]: 0.88
- EC50 [23]: 25 µM
- pEC50 [23]: 4.6
- EC50 [25]: 49.5 µM
- pEC50 [25]: 4.32
- Ratio [26]: 0.96
Structure (SMILES): O=c1c(Oc2ccc(I)cc2)coc2cc(O)ccc12
- Ratio [24]: 0.82

Structure (SMILES): N[C@](CC1c2ccccc2Oc2ccccc21)(C(=O)O)[C@H]1C[C@@H]1C(=O)O
- IC50 [27]: 0.19 µM

- EC50 [28]: 87.7 µM
- pEC50 [28]: 4.06
- EC50 [29]: 47 µM
- EC50 [30]: > 300 µM
- EC50 [31]: 2.18 µM
- EC50 [32]: 2.56 µM
- EC50 [33]: 49.3 µM
- EC50 [34]: 4.91 µM
- EC50 [35]: 18.5 µM
- EC50 [36]: 32 µM
- EC50 [37]: 0.833 µM
- EC50 [38]: > 300 µM
- EC50 [39]: 19.5 µM
- EC50 [40]: 18.3 µM
- pEC50 [40]: 4.74
- EC50 [41]: 14.5 µM
- pEC50 [41]: 4.96
- EC50 [42]: 7 µM
- EC50 [43]: 40.9 µM
- pEC50 [43]: 4.39
- EC50 [44]: 26.2 µM
- EC50 [45]: 13.9 µM
- EC50 [46]: 18.2 µM
- EC50 [47]: 3.68 µM
- EC50 [48]: 9.07 µM
- EC50 [49]: 155 µM
- pEC50 [49]: 3.83
- EC50 [50]: 21.2 µM
- EC50 [51]: 0.024 µM
- EC50 [52]: > 1000 µM
- EC50 [53]: 178 µM
Structure (SMILES): N[C@@H](CCP(=O)(O)C(O)c1ccc(OCC(=O)O)cc1)C(=O)O (stereo partly specified)
